ChEMBL document CHEMBL3739379, “Anti-Candida activity and cytotoxicity of a large library of new N-substituted-1,3-thiazolidin-4-one derivatives” (Eur J Med Chem, 2016)
≈ marks a conversion by molar mass, not a printed value.

Columns and labels:
Format in all cases: functional
Escherichia coli = experiment: Antibacterial activity against Escherichia coli at after 18 to 22 hrs by broth microdilution method
Outline: (§1)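 Broth microdilution per NCCLS in Mueller-Hinton II broth; isolates subcultured for purity. Compounds dissolved in DMSO, serial dilutions 256 to 0.5 µg/mL; inoculum 10^5/mL. Controls: organism without compound, medium only. Incubation 18 to 22 h at 35 °C. MIC is the lowest concentration giving complete growth inhibition, read by unaided eye.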

[1] = test system: Staphylococcus haemolyticus; experiment: Antibacterial activity against Staphylococcus haemolyticus after 18 to 22 hrs by broth microdilution method; outline: as §1
Nakaseomyces glabratus = experiment: Antifungal activity against Candida glabrata clinical isolate after 24 hrs by sabouraud dextrose broth based microdilution method
Outline: (§2)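 Clinical isolates identified by conventional methods and subcultured for purity. Broth microdilution per NCCLS in Sabouraud dextrose broth; compounds dissolved in DMSO and serially diluted; inoculum 10^3/mL. Controls: fungi without compound, medium only. Incubated 24 h at 37 °C. MIC is the lowest concentration with complete growth inhibition by unaided eye. Values are geometric means over isolates per species.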

[Candida] sake = Antifungal activity against Candida sake clinical isolate after 24 hrs by sabouraud dextrose broth based microdilution method; details: Fermentozyma sake; outline: as §2
Candida tropicalis = experiment: Antifungal activity against Candida tropicalis clinical isolate after 24 hrs by sabouraud dextrose broth based microdilution method; outline: as §2
Candida parapsilosis = experiment: Antifungal activity against Candida parapsilosis clinical isolate after 24 hrs by sabouraud dextrose broth based microdilution method; details: Lodderomyces parapsilosis; outline: as §2
Enterobacter sp. = experiment: Antibacterial activity against Enterobacter sp. after 18 to 22 hrs by broth microdilution method; outline: as §1
Proteus mirabilis = experiment: Antibacterial activity against Proteus mirabilis after 18 to 22 hrs by broth microdilution method; outline: as §1
Pichia kudriavzevii = experiment: Antifungal activity against Candida krusei clinical isolate after 24 hrs by sabouraud dextrose broth based microdilution method; outline: as §2
Enterococcus faecalis = experiment: Antibacterial activity against […] faecalis after 18 to 22 hrs by broth microdilution method; outline: as §1
Staphylococcus warneri = experiment: Antibacterial activity against Staphylococcus warneri after 18 to 22 hrs by broth microdilution method; outline: as §1
Staphylococcus aureus = experiment: Antibacterial activity against Staphylococcus aureus after 18 to 22 hrs by broth microdilution method; outline: as §1
Klebsiella oxytoca = experiment: Antibacterial activity against Klebsiella oxytoca after 18 to 22 hrs by broth microdilution method; outline: as §1
Candida albicans = experiment: Antifungal activity against Candida albicans clinical isolate after 24 hrs by sabouraud dextrose broth based microdilution method; outline: as §2

SMILES | MIC (Escherichia coli) [µg/mL] | MIC [1] [µg/mL] | MIC (Nakaseomyces glabratus) [µg/mL] | MIC ([Candida] sake) [µg/mL] | MIC (Candida tropicalis) [µg/mL] | MIC (Candida parapsilosis) [µg/mL] | MIC (Enterobacter sp.) [µg/mL] | MIC (Proteus mirabilis) [µg/mL] | MIC (Pichia kudriavzevii) [µg/mL] | MIC (Enterococcus faecalis) [µg/mL] | MIC (Staphylococcus warneri) [µg/mL] | MIC (Staphylococcus aureus) [µg/mL] | MIC (Klebsiella oxytoca) [µg/mL] | MIC (Candida albicans) [µg/mL]
O=C1c2ccccc2C(=O)N1CN1C(=O)CS/C1=N\N=C1CCCC1 | > 256 | > 256 | 16 (≈ 44.9 µM) | 256 (≈ 718 µM) | 8 (≈ 22.4 µM) | 64 (≈ 180 µM) | > 256 | > 256 | 16 (≈ 44.9 µM) | > 256 | > 256 | > 256 | > 256 | 2 (≈ 5.61 µM)
C/C(=N\N=C1/SCC(=O)N1CN1C(=O)c2ccccc2C1=O)c1ccccn1 | > 256 | > 256 | 32 (≈ 81.3 µM) | 4 (≈ 10.2 µM) | 2 (≈ 5.08 µM) | 4 (≈ 10.2 µM) | > 256 | > 256 | 32 (≈ 81.3 µM) | > 256 | > 256 | > 256 | > 256 | 2 (≈ 5.08 µM)
CC1CC/C(=N\N=C2/SCC(=O)N2CN2C(=O)c3ccccc3C2=O)C1 (stereo not drawn) | > 256 | > 256 | 32 (≈ 86.4 µM) | 16 (≈ 43.2 µM) | 8 (≈ 21.6 µM) | 8 (≈ 21.6 µM) | > 256 | > 256 | 16 (≈ 43.2 µM) | > 256 | > 256 | > 256 | > 256 | 2 (≈ 5.4 µM)
CC1CCC(=N/N=C2\SCC(=O)N2Cc2ccc([N+](=O)[O-])cc2)CC1 (stereo not drawn) | > 256 | > 256 | 16 (≈ 44.4 µM) | 4 (≈ 11.1 µM) | 32 (≈ 88.8 µM) | 8 (≈ 22.2 µM) | > 256 | > 256 | 8 (≈ 22.2 µM) | > 256 | > 256 | > 256 | > 256 | 32 (≈ 88.8 µM)
C/C(=N\N=C1/SCC(=O)N1Cc1ccc([N+](=O)[O-])cc1)c1ccccn1 | > 256 | > 256 | 32 (≈ 86.6 µM) | 4 (≈ 10.8 µM) | 4 (≈ 10.8 µM) | 4 (≈ 10.8 µM) | > 256 | > 256 | 32 (≈ 86.6 µM) | > 256 | > 256 | > 256 | > 256 | 4 (≈ 10.8 µM)
CCCCCC/C(C)=N/N=C1\SCC(=O)N1Cc1ccc([N+](=O)[O-])cc1 | > 256 | > 256 | 2 (≈ 5.31 µM) | 256 (≈ 680 µM) | 128 (≈ 340 µM) | 256 (≈ 680 µM) | > 256 | > 256 | 128 (≈ 340 µM) | > 256 | > 256 | > 256 | > 256 | 4 (≈ 10.6 µM)
CC1CCC/C1=N\N=C1/SCC(=O)N1Cc1cccc2ccccc12 (stereo not drawn) | > 256 | > 256 | 32 (≈ 91 µM) | 2 (≈ 5.69 µM) | 2 (≈ 5.69 µM) | 8 (≈ 22.8 µM) | > 256 | > 256 | 2 (≈ 5.69 µM) | > 256 | > 256 | > 256 | > 256 | 4 (≈ 11.4 µM)
CC(C)=N/N=C1\SCC(=O)N1Cc1ccc([N+](=O)[O-])cc1 | > 256 | > 256 | 4 (≈ 13.1 µM) | 2 (≈ 6.53 µM) | 2 (≈ 6.53 µM) | 2 (≈ 6.53 µM) | > 256 | > 256 | 2 (≈ 6.53 µM) | > 256 | > 256 | > 256 | > 256 | 4 (≈ 13.1 µM)
CC1CCC/C1=N\N=C1/SCC(=O)N1CN1C(=O)c2ccccc2C1=O (stereo not drawn) | > 256 | > 256 | 32 (≈ 86.4 µM) | 8 (≈ 21.6 µM) | 4 (≈ 10.8 µM) | 8 (≈ 21.6 µM) | > 256 | > 256 | 2 (≈ 5.4 µM) | > 256 | > 256 | > 256 | > 256 | 16 (≈ 43.2 µM)
CC/C(C)=N/N=C1\SCC(=O)N1CN1C(=O)c2ccccc2C1=O | > 256 | > 256 | 2 (≈ 5.81 µM) | 2 (≈ 5.81 µM) | 64 (≈ 186 µM) | 8 (≈ 23.2 µM) | > 256 | > 256 | 8 (≈ 23.2 µM) | > 256 | > 256 | > 256 | > 256 | 2 (≈ 5.81 µM)
CC1CCCC/C1=N\N=C1/SCC(=O)N1Cc1cccc2ccccc12 (stereo not drawn) | > 256 | > 256 | 8 (≈ 21.9 µM) | 2 (≈ 5.47 µM) | 4 (≈ 10.9 µM) | 16 (≈ 43.8 µM) | > 256 | > 256 | 16 (≈ 43.8 µM) | > 256 | > 256 | > 256 | > 256 | 4 (≈ 10.9 µM)
CCCCC/C(C)=N/N=C1\SCC(=O)N1CN1C(=O)c2ccccc2C1=O | > 256 | > 256 | 8 (≈ 20.7 µM) | 2 (≈ 5.17 µM) | 128 (≈ 331 µM) | 2 (≈ 5.17 µM) | > 256 | > 256 | 2 (≈ 5.17 µM) | > 256 | > 256 | > 256 | > 256 | 4 (≈ 10.3 µM)
